How the values were obtained:
Assay type in all cases: functional
Pseudomonas aeruginosa [1] = experiment: Antibacterial activity against IMP-4 producing Pseudomonas aeruginosa isolate 212886 after 18 hrs in presence of BPL by CLSI broth microdilution method; details: isolate 212886, 18 h
Procedure, shortened: (§1)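 CLSI broth microdilution against clinical isolates (ESBL E. coli, KPC-2 MDR K. pneumoniae, IMP-4 MDR P. aeruginosa; five per species). Iron limitation: Mueller-Hinton broth supplemented with 16 mg/liter 2,2'-bipyridyl to complex iron and induce iron uptake systems. Read-out: MIC.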

Pseudomonas aeruginosa [2] = experiment: Antibacterial activity against IMP-4 producing Pseudomonas aeruginosa isolate 208247 after 18 hrs by CLSI broth microdilution method; details: isolate 208247, 18 h
Escherichia coli [3] = experiment: Antibacterial activity against extended-spectrum beta-lactamase producing Escherichia coli isolate 209285 after 18 hrs in presence of BPL by CLSI broth microdilution method; details: isolate 209285, 18 h; procedure, shortened: as §1
Pseudomonas aeruginosa [4] = experiment: Selectivity index, ratio of MIC for against IMP-4 producing Pseudomonas aeruginosa isolate 209321 to MIC for against IMP-4 producing Pseudomonas aeruginosa isolate 209321 in presence of BPL
Klebsiella pneumoniae [5] = experiment: Selectivity index, ratio of MIC for against KPC-2 producing Klebsiella pneumoniae isolate 212232 to MIC for against KPC-2 producing Klebsiella pneumoniae isolate 212232 in presence of BPL
Klebsiella pneumoniae [6] = experiment: Selectivity index, ratio of MIC for against KPC-2 producing Klebsiella pneumoniae isolate 209735 to MIC for against KPC-2 producing Klebsiella pneumoniae isolate 209735 in presence of BPL
Escherichia coli [7] = experiment: Antibacterial activity against extended-spectrum beta-lactamase producing Escherichia coli isolate 106342 after 18 hrs by CLSI broth microdilution method; details: isolate 106342, 18 h
Klebsiella pneumoniae [8] = experiment: Antibacterial activity against KPC-2 producing Klebsiella pneumoniae isolate 212423 after 18 hrs by CLSI broth microdilution method; details: isolate 212423, 18 h
Escherichia coli [9] = experiment: Antibacterial activity against extended-spectrum beta-lactamase producing Escherichia coli isolate 212648 after 18 hrs by CLSI broth microdilution method; details: isolate 212648, 18 h
Escherichia coli [10] = experiment: Antibacterial activity against extended-spectrum beta-lactamase producing Escherichia coli isolate 208687 after 18 hrs by CLSI broth microdilution method; details: isolate 208687, 18 h
Klebsiella pneumoniae [11] = experiment: Antibacterial activity against KPC-2 producing Klebsiella pneumoniae isolate 212232 after 18 hrs in presence of BPL by CLSI broth microdilution method; details: isolate 212232, 18 h; procedure, shortened: as §1
Klebsiella pneumoniae [12] = experiment: Selectivity index, ratio of MIC for against KPC-2 producing Klebsiella pneumoniae isolate 209632 to MIC for against KPC-2 producing Klebsiella pneumoniae isolate 209632 in presence of BPL
Escherichia coli [13] = experiment: Selectivity index, ratio of MIC for against extended-spectrum beta-lactamase producing Escherichia coli isolate 106342 to MIC for extended-spectrum beta-lactamase producing Escherichia coli isolate 106342 in presence of BPL
Escherichia coli [14] = experiment: Selectivity index, ratio of MIC for against extended-spectrum beta-lactamase producing Escherichia coli isolate 208687 to MIC for extended-spectrum beta-lactamase producing Escherichia coli isolate 208687 in presence of BPL
Escherichia coli [15] = experiment: Antibacterial activity against extended-spectrum beta-lactamase producing Escherichia coli isolate 208687 after 18 hrs in presence of BPL by CLSI broth microdilution method; details: isolate 208687, 18 h; procedure, shortened: as §1
Pseudomonas aeruginosa [16] = experiment: Antibacterial activity against IMP-4 producing Pseudomonas aeruginosa isolate 209321 after 18 hrs in presence of BPL by CLSI broth microdilution method; details: isolate 209321, 18 h; procedure, shortened: as §1
Escherichia coli [17] = experiment: Antibacterial activity against Escherichia coli isolate 210737 after 18 hrs in presence of BPL by CLSI broth microdilution method; details: isolate 210737, 18 h; procedure, shortened: as §1
Pseudomonas aeruginosa [18] = experiment: Antibacterial activity against IMP-4 producing Pseudomonas aeruginosa isolate 207272 after 18 hrs in presence of BPL by CLSI broth microdilution method; details: isolate 207272, 18 h; procedure, shortened: as §1
Escherichia coli [19] = experiment: Antibacterial activity against Escherichia coli isolate 210737 after 18 hrs by CLSI broth microdilution method; details: isolate 210737, 18 h
Escherichia coli [20] = experiment: Selectivity index, ratio of MIC for against extended-spectrum beta-lactamase producing Escherichia coli isolate 212648 to MIC for extended-spectrum beta-lactamase producing Escherichia coli isolate 212648 in presence of BPL
Klebsiella pneumoniae [21] = experiment: Antibacterial activity against KPC-2 producing Klebsiella pneumoniae isolate 212229 after 18 hrs by CLSI broth microdilution method; details: isolate 212229, 18 h
Escherichia coli [22] = experiment: Antibacterial activity against extended-spectrum beta-lactamase producing Escherichia coli isolate 106342 after 18 hrs in presence of BPL by CLSI broth microdilution method; details: isolate 106342, 18 h; procedure, shortened: as §1
Pseudomonas aeruginosa [23] = experiment: Antibacterial activity against IMP-4 producing Pseudomonas aeruginosa isolate 207272 after 18 hrs by CLSI broth microdilution method; details: isolate 207272, 18 h
Pseudomonas aeruginosa [24] = experiment: Antibacterial activity against IMP-4 producing Pseudomonas aeruginosa isolate 209471 after 18 hrs in presence of BPL by CLSI broth microdilution method; details: isolate 209471, 18 h; procedure, shortened: as §1
Pseudomonas aeruginosa [25] = experiment: Antibacterial activity against IMP-4 producing Pseudomonas aeruginosa isolate 209321 after 18 hrs by CLSI broth microdilution method; details: isolate 209321, 18 h
Klebsiella pneumoniae [26] = experiment: Antibacterial activity against KPC-2 producing Klebsiella pneumoniae isolate 209632 after 18 hrs by CLSI broth microdilution method; details: isolate 209632, 18 h
Pseudomonas aeruginosa [27] = experiment: Selectivity index, ratio of MIC for against IMP-4 producing Pseudomonas aeruginosa isolate 212886 to MIC for against IMP-4 producing Pseudomonas aeruginosa isolate 212886 in presence of BPL
Escherichia coli [28] = experiment: Selectivity index, ratio of MIC for against extended-spectrum beta-lactamase producing Escherichia coli isolate 209285 to MIC for extended-spectrum beta-lactamase producing Escherichia coli isolate 209285 in presence of BPL
Escherichia coli [29] = experiment: Antibacterial activity against extended-spectrum beta-lactamase producing Escherichia coli isolate 212648 after 18 hrs in presence of BPL by CLSI broth microdilution method; details: isolate 212648, 18 h; procedure, shortened: as §1
Klebsiella pneumoniae [30] = experiment: Antibacterial activity against KPC-2 producing Klebsiella pneumoniae isolate 212423 after 18 hrs in presence of BPL by CLSI broth microdilution method; details: isolate 212423, 18 h; procedure, shortened: as §1
Pseudomonas aeruginosa [31] = experiment: Selectivity index, ratio of MIC for against IMP-4 producing Pseudomonas aeruginosa isolate 208247 to MIC for against IMP-4 producing Pseudomonas aeruginosa isolate 208247 in presence of BPL
Escherichia coli [32] = experiment: Antibacterial activity against extended-spectrum beta-lactamase producing Escherichia coli isolate 209285 after 18 hrs by CLSI broth microdilution method; details: isolate 209285, 18 h
Klebsiella pneumoniae [33] = experiment: Antibacterial activity against KPC-2 producing Klebsiella pneumoniae isolate 209632 after 18 hrs in presence of BPL by CLSI broth microdilution method; details: isolate 209632, 18 h; procedure, shortened: as §1
Pseudomonas aeruginosa [34] = experiment: Antibacterial activity against IMP-4 producing Pseudomonas aeruginosa isolate 209471 after 18 hrs by CLSI broth microdilution method; details: isolate 209471, 18 h
Klebsiella pneumoniae [35] = experiment: Selectivity index, ratio of MIC for against KPC-2 producing Klebsiella pneumoniae isolate 212229 to MIC for against KPC-2 producing Klebsiella pneumoniae isolate 212229 in presence of BPL
Pseudomonas aeruginosa [36] = experiment: Antibacterial activity against IMP-4 producing Pseudomonas aeruginosa isolate 212886 after 18 hrs by CLSI broth microdilution method; details: isolate 212886, 18 h
Pseudomonas aeruginosa [37] = experiment: Antibacterial activity against IMP-4 producing Pseudomonas aeruginosa isolate 208247 after 18 hrs in presence of BPL by CLSI broth microdilution method; details: isolate 208247, 18 h; procedure, shortened: as §1
Pseudomonas aeruginosa [38] = experiment: Selectivity index, ratio of MIC for against IMP-4 producing Pseudomonas aeruginosa isolate 207272 to MIC for against IMP-4 producing Pseudomonas aeruginosa isolate 207272 in presence of BPL
Escherichia coli [39] = experiment: Selectivity index, ratio of MIC for against Escherichia coli isolate 210737 to MIC for Escherichia coli isolate 210737 in presence of BPL
Klebsiella pneumoniae [40] = experiment: Antibacterial activity against KPC-2 producing Klebsiella pneumoniae isolate 212232 after 18 hrs by CLSI broth microdilution method; details: isolate 212232, 18 h
Klebsiella pneumoniae [41] = experiment: Antibacterial activity against KPC-2 producing Klebsiella pneumoniae isolate 209735 after 18 hrs in presence of BPL by CLSI broth microdilution method; details: isolate 209735, 18 h; procedure, shortened: as §1
Klebsiella pneumoniae [42] = experiment: Antibacterial activity against KPC-2 producing Klebsiella pneumoniae isolate 212229 after 18 hrs in presence of BPL by CLSI broth microdilution method; details: isolate 212229, 18 h; procedure, shortened: as §1
Klebsiella pneumoniae [43] = experiment: Antibacterial activity against KPC-2 producing Klebsiella pneumoniae isolate 209735 after 18 hrs by CLSI broth microdilution method; details: isolate 209735, 18 h
Pseudomonas aeruginosa [44] = experiment: Selectivity index, ratio of MIC for against IMP-4 producing Pseudomonas aeruginosa isolate 209471 to MIC for against IMP-4 producing Pseudomonas aeruginosa isolate 209471 in presence of BPL
Klebsiella pneumoniae [45] = experiment: Selectivity index, ratio of MIC for against KPC-2 producing Klebsiella pneumoniae isolate 212423 to MIC for against KPC-2 producing Klebsiella pneumoniae isolate 212423 in presence of BPL

COC[C@@H]1[C@H](NC(=O)/C(=N\OC(c2cc(=O)c(O)cn2O)C(C)C)c2csc(N)n2)C(=O)N1S(=O)(=O)O (stereo not given in full)
4: Selectivity Index (Klebsiella pneumoniae [6]) | Selectivity Index (Klebsiella pneumoniae [12]) | Selectivity Index (Escherichia coli [20]) | Selectivity Index (Escherichia coli [28]) | Selectivity Index (Klebsiella pneumoniae [35])
1: Selectivity Index (Pseudomonas aeruginosa [4]) | Selectivity Index (Pseudomonas aeruginosa [27]) | Selectivity Index (Pseudomonas aeruginosa [31]) | Selectivity Index (Pseudomonas aeruginosa [38]) | Selectivity Index (Escherichia coli [39])
0.5 µg/mL: MIC (Escherichia coli [7]) | MIC (Klebsiella pneumoniae [8]) | MIC (Escherichia coli [10]) | MIC (Klebsiella pneumoniae [11]) | MIC (Escherichia coli [17]) | MIC (Escherichia coli [19]) | MIC (Klebsiella pneumoniae [21]) | MIC (Escherichia coli [32])
8: Selectivity Index (Klebsiella pneumoniae [5])
2: Selectivity Index (Escherichia coli [13]) | Selectivity Index (Escherichia coli [14]) | Selectivity Index (Pseudomonas aeruginosa [44]) | Selectivity Index (Klebsiella pneumoniae [45])
8 µg/mL: MIC (Pseudomonas aeruginosa [2]) | MIC (Pseudomonas aeruginosa [18]) | MIC (Pseudomonas aeruginosa [23]) | MIC (Pseudomonas aeruginosa [24]) | MIC (Pseudomonas aeruginosa [37])
1 µg/mL: MIC (Escherichia coli [9]) | MIC (Klebsiella pneumoniae [33])
16 µg/mL: MIC (Pseudomonas aeruginosa [1]) | MIC (Pseudomonas aeruginosa [16]) | MIC (Pseudomonas aeruginosa [25]) | MIC (Pseudomonas aeruginosa [34]) | MIC (Pseudomonas aeruginosa [36]) | MIC (Klebsiella pneumoniae [43])
4 µg/mL: MIC (Klebsiella pneumoniae [26]) | MIC (Klebsiella pneumoniae [40]) | MIC (Klebsiella pneumoniae [41])
0.125 µg/mL: MIC (Escherichia coli [3]) | MIC (Klebsiella pneumoniae [42])
0.25 µg/mL: MIC (Escherichia coli [15]) | MIC (Escherichia coli [22]) | MIC (Escherichia coli [29]) | MIC (Klebsiella pneumoniae [30])

CC(=O)OC[C@@H]1[C@H](NC(=O)/C(=N\OC(c2cc(=O)c(O)cn2O)C(C)C)c2csc(N)n2)C(=O)N1S(=O)(=O)O (stereo not given in full)
1 µg/mL: MIC (Escherichia coli [7]) | MIC (Escherichia coli [9]) | MIC (Escherichia coli [10]) | MIC (Escherichia coli [22]) | MIC (Klebsiella pneumoniae [30]) | MIC (Escherichia coli [32]) | MIC (Klebsiella pneumoniae [33]) | MIC (Klebsiella pneumoniae [41]) | MIC (Klebsiella pneumoniae [42])
1: Selectivity Index (Pseudomonas aeruginosa [4]) | Selectivity Index (Escherichia coli [13]) | Selectivity Index (Pseudomonas aeruginosa [31]) | Selectivity Index (Escherichia coli [39])
>4: Selectivity Index (Pseudomonas aeruginosa [27])
16 µg/mL: MIC (Pseudomonas aeruginosa [1])
>1: Selectivity Index (Pseudomonas aeruginosa [38])
> 64 µg/mL: MIC (Pseudomonas aeruginosa [23]) | MIC (Pseudomonas aeruginosa [36])
0.25 µg/mL: MIC (Escherichia coli [15])
32 µg/mL: MIC (Pseudomonas aeruginosa [24])
2: Selectivity Index (Klebsiella pneumoniae [6]) | Selectivity Index (Klebsiella pneumoniae [12]) | Selectivity Index (Escherichia coli [20]) | Selectivity Index (Escherichia coli [28]) | Selectivity Index (Klebsiella pneumoniae [35]) | Selectivity Index (Pseudomonas aeruginosa [44]) | Selectivity Index (Klebsiella pneumoniae [45])
4: Selectivity Index (Escherichia coli [14])
0.5 µg/mL: MIC (Escherichia coli [3]) | MIC (Klebsiella pneumoniae [11]) | MIC (Escherichia coli [17]) | MIC (Escherichia coli [19]) | MIC (Escherichia coli [29])
2 µg/mL: MIC (Klebsiella pneumoniae [8]) | MIC (Klebsiella pneumoniae [21]) | MIC (Klebsiella pneumoniae [26]) | MIC (Klebsiella pneumoniae [43])
64 µg/mL: MIC (Pseudomonas aeruginosa [2]) | MIC (Pseudomonas aeruginosa [16]) | MIC (Pseudomonas aeruginosa [18]) | MIC (Pseudomonas aeruginosa [25]) | MIC (Pseudomonas aeruginosa [34]) | MIC (Pseudomonas aeruginosa [37])
8 µg/mL: MIC (Klebsiella pneumoniae [40])
16: Selectivity Index (Klebsiella pneumoniae [5])

From ChEMBL document CHEMBL4152188, “Design, synthesis and biological evaluation of C(4) substituted monobactams as antibacterial agents against multidrug-resistant Gram-negative bacteria” (Eur J Med Chem, 2018)
